Assay results: ChEMBL document CHEMBL4033712, “Synthesis and biological evaluation of new C-12(α/β)-(N-) sulfamoyl-phenylamino-14-deoxy-andrographolide derivatives as potent anti-cancer agents” (Bioorg Med Chem Lett, 2017)

How the values were obtained:
Format in all cases: functional
[1] = test system: HOP-92; experiment: Anticancer activity against human HOP92 cells assessed as cell growth at 10 uM after 48 hrs by sulforhodamine B assay relative to control; details: HOP-92, 48 h, read-out: Activity
Outline: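 Single-dose NCI-60 panel screen: compound added at 10 µM and the culture incubated 48 h. The end point was read by protein staining with sulforhodamine B. The value is percent growth of treated cells relative to untreated control cells, reported as a mean graph across the panel.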

[2] = test system: ACHN; experiment: Growth inhibition of human ACHN cells incubated for 48 hrs by sulforhodamine B assay
Outline: (§1)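 NCI-60 five-dose screen at 0.01, 0.1, 1, 10 and 100 µM, 48 h incubation, sulforhodamine B end point. GI50 (50% decrease in net growth), TGI (total growth inhibition) and LC50 (net 50% loss of initial cells) taken from log concentration versus % growth inhibition curves.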

[3] = test system: K562; experiment: Growth inhibition of human K562 cells incubated for 48 hrs by sulforhodamine B assay; details: K562, 48 h; outline: as §1
[4] = test system: M14; experiment: Growth inhibition of human M14 cells incubated for 48 hrs by sulforhodamine B assay; details: M14, 48 h; outline: as §1
[5] = test system: 786-0; experiment: Growth inhibition of human 786-0 cells incubated for 48 hrs by sulforhodamine B assay; details: 786-0, 48 h; outline: as §1
[6] = test system: SF-539; experiment: Growth inhibition of human SF539 cells incubated for 48 hrs by sulforhodamine B assay; details: SF-539, 48 h
Outline: (§2)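 NCI 60 human tumour cell line panel, five-dose study at 0.01, 0.1, 1, 10 and 100 µM, 48 h incubation. Sulforhodamine B protein-binding dye end point. GI50 (50% decrease in net cell growth), TGI (total growth inhibition) and LC50 (net 50% loss of initial cells) read from log concentration versus % growth inhibition curves.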

[7] = test system: MCF7; experiment: Growth inhibition of human MCF7 cells incubated for 48 hrs by sulforhodamine B assay; details: MCF7, 48 h; outline: as §1
[8] = test system: HT-29; experiment: Growth inhibition of human HT-29 cells incubated for 48 hrs by sulforhodamine B assay; details: HT-29, 48 h; outline: as §1
[9] = test system: SNB-75; experiment: Growth inhibition of human SNB75 cells incubated for 48 hrs by sulforhodamine B assay; details: SNB-75, 48 h; outline: as §2
[10] = test system: HOP-62; experiment: Growth inhibition of human HOP62 cells incubated for 48 hrs by sulforhodamine B assay; details: HOP-62, 48 h; outline: as §1
[11] = test system: UO-31; experiment: Growth inhibition of human UO31 cells incubated for 48 hrs by sulforhodamine B assay; details: UO-31, 48 h; outline: as §2
[12] = test system: PC-3; experiment: Growth inhibition of human PC3 cells incubated for 48 hrs by sulforhodamine B assay; details: PC-3, 48 h; outline: as §1
[13] = test system: MOLT-4; experiment: Growth inhibition of human MOLT4 cells incubated for 48 hrs by sulforhodamine B assay; details: MOLT-4, 48 h; outline: as §1
[14] = test system: HL-60(TB); experiment: Growth inhibition of human HL-60(TB) cells incubated for 48 hrs by sulforhodamine B assay; details: HL-60, 48 h
Outline: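 NCI-60 five-dose screen at 0.01, 0.1, 1, 10 and 100 µM for 48 h, sulforhodamine B read-out. GI50 taken from log concentration versus % growth inhibition curves as the concentration giving 50% decrease in net cell growth.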

[15] = test system: SW-620; experiment: Growth inhibition of human SW620 cells incubated for 48 hrs by sulforhodamine B assay; details: SW-620, 48 h; outline: as §2
[16] = test system: MDA-MB-435; experiment: Growth inhibition of human MDA-MB-435 cells incubated for 48 hrs by sulforhodamine B assay; details: MDA-MB-435, 48 h; outline: as §1
[17] = test system: EKVX; experiment: Growth inhibition of human EKVX cells incubated for 48 hrs by sulforhodamine B assay; outline: as §1
[18] = test system: RXF 393; experiment: Growth inhibition of human RXF393 cells incubated for 48 hrs by sulforhodamine B assay; details: RXF 393, 48 h; outline: as §2
[19] = test system: KM12; experiment: Growth inhibition of human KM12 cells incubated for 48 hrs by sulforhodamine B assay; details: KM12, 48 h; outline: as §1
[20] = test system: SK-MEL-5; experiment: Growth inhibition of human SK-MEL-5 cells incubated for 48 hrs by sulforhodamine B assay; details: SK-MEL-5, 48 h; outline: as §2
[21] = test system: SF-268; experiment: Growth inhibition of human SF268 cells incubated for 48 hrs by sulforhodamine B assay; details: SF-268, 48 h; outline: as §2
[22] = test system: COLO 205; experiment: Growth inhibition of human COLO205 cells incubated for 48 hrs by sulforhodamine B assay; details: COLO 205, 48 h; outline: as §1
[23] = test system: NCI-H23; experiment: Growth inhibition of human NCI-H23 cells incubated for 48 hrs by sulforhodamine B assay; details: NCI-H23, 48 h; outline: as §1
[24] = test system: CAKI-1; experiment: Growth inhibition of human Caki1 cells incubated for 48 hrs by sulforhodamine B assay; details: CAKI-1, 48 h; outline: as §1
[25] = test system: UACC-62; experiment: Growth inhibition of human UACC62 cells incubated for 48 hrs by sulforhodamine B assay; details: UACC-62, 48 h; outline: as §2
[26] = test system: OVCAR-5; experiment: Growth inhibition of human OVCAR5 cells incubated for 48 hrs by sulforhodamine B assay; details: OVCAR-5, 48 h; outline: as §1
[27] = test system: OVCAR-3; experiment: Growth inhibition of human OVCAR3 cells incubated for 48 hrs by sulforhodamine B assay; details: OVCAR-3, 48 h; outline: as §1
[28] = test system: CCRF-CEM; experiment: Growth inhibition of human CCRF-CEM cells incubated for 48 hrs by sulforhodamine B assay; outline: as §1
[29] = read-out: LC50 (the source's name)

## C=C1CC[C@@H]2[C@](C)(COC(C)=O)[C@H](OC(C)=O)CC[C@@]2(C)[C@H]1CC(Nc1ccc(S(=O)(=O)Nc2nc(C)cc(C)n2)cc1)C1=CCOC1=O (stereo partly specified)
[1]
  growth at 10 µM: 90.1%

## C=C1CC[C@@H]2[C@](C)(COC(C)=O)[C@H](OC(C)=O)CC[C@@]2(C)[C@H]1CC(Nc1ccc(S(=O)(=O)Nc2cc(C)on2)cc1)C1=CCOC1=O (stereo partly specified)
[2]
  GI50: 1.71 µM
  TGI: 3.48 µM
[2]; [29]
  CC50: 7.05 µM
[3]
  GI50: 1.57 µM
  TGI: 8.42 µM
[3]; [29]
  CC50: > 100 µM
[4]
  GI50: 1.69 µM
  TGI: 4.17 µM
[4]; [29]
  CC50: 10.8 µM
[5]
  GI50: 1.96 µM
  LC50 (concentration giving net 50% loss of initial cells): 6.82 µM
  TGI: 3.66 µM
[6]
  GI50: 1.59 µM
  TGI: 3.06 µM
[6]; [29]
  CC50: 5.89 µM
[7]
  GI50: 0.59 µM
  TGI: 2.76 µM
[8]
  GI50: 1.58 µM
  TGI: 3.09 µM
[8]; [29]
  CC50: 6.04 µM
[9]
  GI50: 2.03 µM
  TGI: 11.5 µM
[9]; [29]
  CC50: 33.9 µM
[10]
  GI50: 8.88 µM
  TGI: 22.9 µM
[10]; [29]
  CC50: 56.9 µM
[11]
  GI50: 1.69 µM
  LC50 (concentration giving net 50% loss of initial cells): 7.33 µM
  TGI: 3.52 µM
[12]
  GI50: 1.98 µM
  TGI: 4.31 µM
[12]; [29]
  CC50: 9.4 µM
[13]
  GI50: 2.12 µM
  TGI: 6.39 µM
[13]; [29]
  CC50: > 100 µM
[14]
  GI50: 1.39 µM
  TGI: 3.69 µM
[14]; [29]
  CC50: 9.82 µM
[15]
  GI50: 1.32 µM
  TGI: 2.91 µM
[15]; [29]
  CC50: 6.44 µM
[16]
  GI50: 1.74 µM
  TGI: 4.37 µM
[16]; [29]
  CC50: 12.5 µM
[17]
  GI50: 11 µM
  TGI: 25.9 µM
[17]; [29]
  CC50: 60.8 µM
[18]
  GI50: 2.05 µM
  TGI: 3.84 µM
[18]; [29]
  CC50: 7.22 µM
[19]
  GI50: 1.83 µM
  TGI: 3.69 µM
[19]; [29]
  CC50: 7.42 µM
[20]
  GI50: 2.11 µM
  TGI: 4.65 µM
[20]; [29]
  CC50: 11.7 µM
[21]
  GI50: 2.35 µM
  TGI: 6.11 µM
[21]; [29]
  CC50: 32.9 µM
[22]
  GI50: 1.97 µM
  TGI: 4.34 µM
[22]; [29]
  CC50: 9.55 µM
[23]
  GI50: 2.31 µM
  TGI: 5.9 µM
[23]; [29]
  CC50: 31.4 µM
[24]
  GI50: 4.14 µM
  TGI: 14.7 µM
[24]; [29]
  CC50: 38.6 µM
[25]
  GI50: 2.13 µM
  TGI: 7.06 µM
[25]; [29]
  CC50: 30.5 µM
[26]
  GI50: 2.16 µM
  LC50 (concentration causing net 50% loss of initial cells): 7.61 µM
  TGI: 4.05 µM
[27]
  GI50: 1.66 µM
  TGI: 3.09 µM
[27]; [29]
  CC50: 5.75 µM
[28]
  GI50: 0.47 µM
  TGI: 2.71 µM
[28]; [29]
  CC50: > 100 µM
